Data on 33 molecules can be found in ChEMBL document CHEMBL3763114, “Syntheses and biological evaluation of 1,2,3-triazole and 1,3,4-oxadiazole derivatives of imatinib” (Bioorg Med Chem Lett, 2016).

pIC50: −log10 of the molar value.

The nature of data set [1]: Antiproliferative activity against human HL60 cells assessed as inhibition of cell survival after 72 hrs by MTT assay. The data set is classed as functional, cell-based. The settings on record: HL-60, 72 h. A digest of the protocol:
(§1)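 Each of the three leukemia lines (K562, HL60, KG1a) was incubated with the compounds for 72 h. The survival rate was then read by MTT viability assay, with imatinib run as the positive control. Inhibitory activity is reported as IC50 in μM.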

Data set [2] can be described thus: Antiproliferative activity against human KG1a cells assessed as inhibition of cell survival after 72 hrs by MTT assay. The data set is classed as functional, cell-based. The conditions noted are these: KG-1a. A digest of the protocol: as §1
Data set [3] deals with K562. Nature of the data set: Antiproliferative activity against human K562 cells assessed as inhibition of cell survival after 72 hrs by MTT assay. It is filed as functional, cell-based. The settings on record: K562, 72 h. A digest of the protocol: as §1
The nature of data set [4]: Cytotoxicity against human 293T cells assessed as growth inhibition. It is filed as cell-based, HEK-293T.
For data set [5], the system named is K562. As to the kind of experiment: Antiproliferative activity against human K562 cells assessed as reduction in cell viability after 72 hrs by resazurin assay. It is filed as functional, cell-based. The settings on record: K562, 72 h.
Data set [6] in a line: Potency index, ratio of imatinib IC50 to compound IC50 for antiproliferative activity against human KG1a cells. It is filed as functional.

On to `Cc1ccc(-c2cn(-c3ccc(CN4CCCCC4)cc3)nn2)cc1Nc1nccc(-c2cccnc2)n1`, for which the pIC50 in data set [1] is 6.13; in data set [2] it was 5.76; in data set [3], 5.48.

On to `Cc1ccc(-c2cn(-c3ccc(CN4CCOCC4)cc3)nn2)cc1Nc1nccc(-c2cccnc2)n1`, for which the negative-log IC50 (pIC50) in data set [1] is 5.16; in data set [2], 5.88; in data set [3], 4.65.

In the case of `Cc1ccc(-n2cc(-c3cc(C(F)(F)F)cc(C(F)(F)F)c3)nn2)cc1Nc1nccc(-c2cccnc2)n1`, the pIC50 in data set [1] was 5.80; in data set [2] it was 5.00; in data set [3] it was 5.58.

Turning to `Cc1ccc(-c2nnc(-c3ccc(CN4CCN(C)CC4)cc3)o2)cc1Nc1nccc(-c2cccnc2)n1`, the figures for the pIC50 in data set [1], in data set [2] and in data set [3] were 6.24, 5.75 and 5.31, respectively. For the same molecule, the CC50 in data set [4] is 7.63 µM.

For `Cc1ccc(-c2nnc(-c3ccc(F)c(C(F)(F)F)c3)o2)cc1Nc1nccc(-c2cccnc2)n1`, the negative logarithm of the IC50 (pIC50) is less than 4.52 in data set [1], less than 4.52 in data set [2] and 4.53 in data set [3].

For the molecule `Cc1ccc(-c2nnc(-c3ccc(C)c(C(F)(F)F)c3)o2)cc1Nc1nccc(-c2cccnc2)n1`, the pIC50 in data set [1], in data set [2] and in data set [3] was less than 4.52 throughout.

As for `Cc1ccc(-c2nnc(-c3cc(C(F)(F)F)cc(C(F)(F)F)c3)o2)cc1Nc1nccc(-c2cccnc2)n1`, the pIC50 in data set [1], in data set [2] and in data set [3] was less than 4.52 throughout.

For the molecule `COc1cc(/C=C/C(=O)CC(=O)/C=C/c2ccc(OCCN3CCN(Cc4ccc(-c5nnc(-c6ccc(C)c(Nc7nccc(-c8cccnc8)n7)c6)o5)cc4)CC3)c(OC)c2)ccc1O`, the pIC50 in data set [1], in data set [2] and in data set [3] was less than 4.52 throughout.

`Cc1ccc(-n2cc(CCCCO)nn2)cc1Nc1nccc(-c2cccnc2)n1`: the pIC50 in data set [3] was 4.95.

Take `Cc1ccc(-c2cn(-c3ccc(N4CCOCC4)cc3)nn2)cc1Nc1nccc(-c2cccnc2)n1`: the pIC50 is less than 4.52 in data set [1], 5.28 in data set [2] and 4.63 in data set [3].

As to `Cc1ccc(-n2cc(CCO)nn2)cc1Nc1nccc(-c2cccnc2)n1`, the pIC50 in data set [1] was 5.04; in data set [2] it was 5.18; in data set [3] it was 4.97.

For `Cc1ccc(-c2nnc(-c3ccc(CN4CCN(CCN=C=S)CC4)cc3)o2)cc1Nc1nccc(-c2cccnc2)n1`, the pIC50 in data set [1] was 6.54; in data set [2] it was 6.43; in data set [3] it was 6.04.

In the case of `Cc1nnc(-c2ccc(C)c(Nc3nccc(-c4cccnc4)n3)c2)o1`, the pIC50 in data set [1] is less than 4.52; in data set [2], 4.74; in data set [3], less than 4.52.

Take `Cc1ccc(-n2cc(-c3ccc(CN4CCN(C)CC4)cc3)nn2)cc1Nc1nccc(-c2cccnc2)n1`: the figures for the pIC50 in data set [5] and in data set [3] were 6.05 and 6.10, respectively. Moreover, in data set [4], the CC50 came out at 14.9 µM.

As for `Cc1ccc(-c2cn(-c3ccc(CN4CCCC4)cc3)nn2)cc1Nc1nccc(-c2cccnc2)n1`, the pIC50 in data set [1] was 5.80; in data set [2] it was 5.27; in data set [3], 5.41.

Consider `CCN(CC)c1ccc(-n2cc(-c3ccc(C)c(Nc4nccc(-c5cccnc5)n4)c3)nn2)cc1`, for which the pIC50 in data set [1] is 4.87; in data set [2], 5.53; in data set [3] it was less than 4.52.

As to `Cc1ccc(NC(=O)c2ccc(CN3CCN(C)CC3)cc2)cc1Nc1nccc(-c2cccnc2)n1` [IMATINIB], the figures for the pIC50 in data set [1] and in data set [2] were 7.52 and 4.78, respectively. Besides, the CC50 in data set [4] worked out at 20.5 µM.

`Cc1ccc(-c2nnc(-c3ccc(CN4CCN(CCO)CC4)c(C(F)(F)F)c3)o2)cc1Nc1nccc(-c2cccnc2)n1`: the results for the pIC50 in data set [1], in data set [2] and in data set [3] were 6.41, 6.01 and 5.74, respectively.

In the case of `Cc1ccc(-c2cn(-c3ccccc3N3CCOCC3)nn2)cc1Nc1nccc(-c2cccnc2)n1`, the pIC50 was 5.83 in data set [1], 6.36 in data set [2] and 5.23 in data set [3]. In addition, in data set [6], the “Ratio IC50” value turned out to be 30.

In the case of `C=CC(=O)NCCN1CCN(Cc2ccc(-c3nnc(-c4ccc(C)c(Nc5nccc(-c6cccnc6)n5)c4)o3)cc2C(F)(F)F)CC1`, the pIC50 in data set [1] was 5.58; in data set [3], 6.22.

Turning to `Cc1ccc(-n2cc(-c3ccc(C)c(C(F)(F)F)c3)nn2)cc1Nc1nccc(-c2cccnc2)n1`, the pIC50 in data set [1], in data set [2] and in data set [3] was less than 4.52 in each case.

As for `Cc1ccc(-c2nnc(-c3ccc(CN4CCN(C)CC4)c(C(F)(F)F)c3)o2)cc1Nc1nccc(-c2cccnc2)n1`, the pIC50 in data set [1] was 7.30; in data set [2], 6.24; in data set [3], 6.29. Also, the CC50 in data set [4] came to 2.17 µM. Moreover, the “Ratio IC50” value in data set [6] was 30.

`Cc1ccc(-c2cn(-c3ccc(CN4CCN(C)CC4)c(C(F)(F)F)c3)nn2)cc1Nc1nccc(-c2cccnc2)n1`: the pIC50 in data set [1] was 7.70; in data set [2], 5.98; in data set [3], 7.52. Further, in data set [4], the CC50 worked out at 2.66 µM.

For `COc1ccc(-c2cn(-c3ccc(C)c(Nc4nccc(-c5cccnc5)n4)c3)nn2)cc1C(F)(F)F`, the negative logarithm of the IC50 (pIC50) was 4.67 in data set [1], 4.52 in data set [2] and 4.95 in data set [3].

`Cc1ccc(-c2nnc(-c3ccc(CN4CCN(CCO)CC4)cc3)o2)cc1Nc1nccc(-c2cccnc2)n1`: the pIC50 was 6.09 in data set [1], 5.34 in data set [2] and 5.31 in data set [3].

Regarding `Cc1ccc(-n2cc(-c3ccc(CN4CCN(C)CC4)c(C(F)(F)F)c3)nn2)cc1Nc1nccc(-c2cccnc2)n1`, the pIC50 is 7.70 in data set [1], 5.90 in data set [2] and 7.40 in data set [3]. Besides, the CC50 in data set [4] was found to be 8.18 µM.

For the molecule `Cc1ccc(-n2cc(C(C)O)nn2)cc1Nc1nccc(-c2cccnc2)n1` (stereo not drawn), the pIC50 in data set [1] is 4.59; in data set [2] it was 4.90; in data set [3], 4.82.

As to `Cc1ccc(-c2cn(-c3ccc(CN4CCN(C)CC4)cc3)nn2)cc1Nc1nccc(-c2cccnc2)n1`, the figures for the pIC50 in data set [1], in data set [2] and in data set [3] were 5.17, 5.21 and 5.33, respectively. In addition, in data set [4], the CC50 was found to be 4.15 µM.

On to `Cc1ccc(-c2nnc(-c3ccc(CN4CCN(CCN)CC4)c(C(F)(F)F)c3)o2)cc1Nc1nccc(-c2cccnc2)n1`, for which the values for the pIC50 in data set [1], in data set [2] and in data set [3] were 7.70, 6.32 and 6.52, respectively. Moreover, the “Ratio IC50” value in data set [6] was found to be 30.

Turning to `Cc1ccc(-c2nnc(-c3cccnc3)o2)cc1Nc1nccc(-c2cccnc2)n1`, the pIC50 in data set [1], in data set [2] and in data set [3] was less than 4.52 in each case.

Take `Cc1ccc(-c2cn(-c3cc(C(F)(F)F)ccc3N3CCOCC3)nn2)cc1Nc1nccc(-c2cccnc2)n1`: the pIC50 is 4.76 in data set [1], 5.61 in data set [2] and 5.00 in data set [3].

In the case of `Cc1ccc(-c2nnc(-c3ccc(CN4CCN(CCN=C=S)CC4)c(C(F)(F)F)c3)o2)cc1Nc1nccc(-c2cccnc2)n1`, the values for the pIC50 in data set [1], in data set [2] and in data set [3] were 7.15, 6.03 and 6.30, respectively.

Regarding `COc1ccc(-n2cc(-c3ccc(C)c(Nc4nccc(-c5cccnc5)n4)c3)nn2)cc1`, the pIC50 in data set [1] and in data set [3] was less than 4.52 in each case.
